Only some compounds are listed: those with a hit (about 0.79% of all), similar ones and a draw of the others.
hIAP act: human IAP activation; P09923; purified human IAP, CDP-Star luminescence, 30 min; active compounds read high; 1 = vehicle-only enzyme, 0 = enzyme-free background; activation factor at 10 µM; actives 0.16% (n = 330,000); AID 2524;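 active = activation factor of the enzyme at least 2-fold when tested at 20 µM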
Target sequence (P09923 whole entry, looked up): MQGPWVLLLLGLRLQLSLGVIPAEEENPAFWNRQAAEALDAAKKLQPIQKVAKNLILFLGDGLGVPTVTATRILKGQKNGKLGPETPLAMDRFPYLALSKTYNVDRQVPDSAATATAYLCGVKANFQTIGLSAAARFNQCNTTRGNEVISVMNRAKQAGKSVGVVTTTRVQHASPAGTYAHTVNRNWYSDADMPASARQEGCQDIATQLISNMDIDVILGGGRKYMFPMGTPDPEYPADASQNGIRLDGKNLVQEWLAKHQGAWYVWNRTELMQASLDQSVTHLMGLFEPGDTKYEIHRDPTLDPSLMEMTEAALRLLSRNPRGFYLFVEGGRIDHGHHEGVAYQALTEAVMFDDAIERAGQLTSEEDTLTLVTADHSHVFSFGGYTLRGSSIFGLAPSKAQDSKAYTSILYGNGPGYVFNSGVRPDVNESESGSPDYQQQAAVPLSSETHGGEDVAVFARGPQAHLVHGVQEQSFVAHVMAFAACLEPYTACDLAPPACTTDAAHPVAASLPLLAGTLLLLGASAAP
mIAP block: mouse IAP inhibition; purified mouse IAP, CDP-Star luminescence, 30 min; inhibition, % at 10 µM; actives 0.2% (n = 330,000); AID 2806;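 active = inhibition of at least 40% at 10 µM in the primary screen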;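 note: plate controls were DMSO with enzyme for no effect and no enzyme wells for full effect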
hIAP inh: human IAP inhibition. purified IAP, CDP-Star luminescence, 30 min. actives 0.12% (n = 330,000). P09923. inhibition, % at 10 µM;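 active = inhibition reaching a set limit with compound at 10 µM in the primary screen, cut at about 35% in these data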;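 note: plate controls were DMSO wells with enzyme for no effect and no-enzyme buffer wells for full effect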
bIAP activator: intestinal alkaline phosphatase (bovine) activation; AID 1016; purified bovine IAP, CDP-star luminescence, 30 min; active compounds read high; fold of DMSO-control signal, blank-subtracted; actives 0.17% (n = 200,000); activation factor at 20 µM;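 active = activation factor of 2 or more at 20 µM, a signal rise over negative controls twice the positive control's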
bIAP inh: blocks bovine intestinal alkaline phosphatase activity; purified bovine IAP, CDP-star luminescence, 30 min; inhibition, % at 20 µM; 190,000 tested, under 10 active;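 active = over 50% inhibition of intestinal alkaline phosphatase at 20 µM in the single-dose screen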
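Assay system – bovine IAP enzyme · Quantity – bovine IAP at 1/65,000,000 final dilution · Detection – CDP-star luminescence signal · Times – 30 min reaction at room temperature · Also added – CDP-star substrate at 30 µM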
mIAP act: increases mouse intestinal alkaline phosphatase activity. muIAP, CDP-Star luminescence, 30 min; active compounds read high; 1 = vehicle-only enzyme signal, 0 = enzyme-free wells. activation factor at 10 µM. actives 0.24% (n = 330,000);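 active = activation factor of at least 2 at 20 µM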
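System: mouse IAP enzyme. Reagent: CDP-Star chemiluminescent phosphatase substrate. Benchmarks: DMSO wells, no-enzyme wells. Times: 30 min enzyme-substrate-compound incubation at room temperature. Detection: luminescence from enzymatic CDP-Star hydrolysis. Doses: test compounds delivered from DMSO solution.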
hIAP act conf: human IAP activation confirmation; shares compounds with hIAP act; purified IAP, CDP-Star luminescence, 30 min; active compounds read low; activation (%Activity, negative = activation), % at 8.3 µM; actives 10% (n = 880); AID 434926;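 active = at least twofold enzyme activation in any of six single-dose repeats, which the averaged readout prints as negative percent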
mIAP inh confirm: mouse IAP inhibition confirmation | shares compounds with mIAP block | purified mouse IAP, CDP-Star luminescence, 30 min | inhibition, % at 10 µM | actives 4.7% (n = 11,000) | AID 434971;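 active = inhibition of at least 40% at 10 µM in either of the two replicates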;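 note: plate controls were DMSO wells with enzyme for no effect and buffer wells lacking enzyme for full effect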
Starred values were filed as active, the others as inactive; i = inactive; . = no result shown.

SMILES | hIAP act | mIAP block | hIAP inh | bIAP activator | bIAP inh | mIAP act | mIAP inh confirm | others
CCOC(=O)[C@@H]1[C@H]2COc3ccc(Br)cc3[C@H]2N2C(=O)N(c3cccc(C)c3)C(=O)[C@]12C | 0.92 | 3 | 8 | . | . | 0.97 | .
CCN(CC)c1ccc(/C=C2/C(=O)NC(=O)N(CC3CCCO3)C2=O)cc1 (stereo not drawn) | 0.91 | 3 | 9 | 1 | 1 | 0.97 | .
CN1C(=O)NC(=O)/C(=C\c2ccc([N+](=O)[O-])o2)C1=O | 0.89 | 44* | 11 | 1 | 2 | 0.56 | 56*
COC(=O)C1=C(c2ccc(F)cc2F)C[C@@H]2CC[C@H]1N2C(=O)NCCOc1ccc(OC)cc1 | 1.1 | -16 | -15 | . | . | 1.2 | .
CCCCCCCCn1sccc1=O | 0.89 | -6 | 11 | . | . | 1.1 | .
COc1ccc(CC(C)NCCC(c2ccccc2)c2ccccc2)cc1 (stereo not drawn) | 0.98 | 1 | 2 | . | . | 0.99 | .
N#Cc1c(/N=C/c2c(O)n(Cc3ccco3)c(=O)[nH]c2=O)sc2c1CCCC2 | 0.91 | 64* | 9 | 1 | 0 | 0.36 | 72*
Cc1cccc(N2C(=O)NC(=O)/C(=C\C=C\c3ccco3)C2=O)c1 | 0.98 | 45* | 2 | . | . | 0.55 | 53*
CCCCCCOc1ccc(CN2CCN(CCO)CC2)cc1 | 0.95 | 2 | 5 | 1.1 | -6 | 0.98 | .
N[C@@H](CCl)C(=O)O | 1.3 | -5 | -28 | . | . | 1.1 | .
Cc1ccc(CN2C3CCCC2CC(NC(=S)NCc2ccccc2)C3)cc1 (stereo not drawn) | 2 | -353 | -100 | 4.2* | -320 | 4.5* | -188
Cc1ccc(/C=C2/C(=O)NC(=O)N(C)C2=O)cc1 | 1.1 | 1 | -13 | 1 | -5 | 0.99 | .
Cc1ccc(CN2C3CCCC2CC(NC(=O)Nc2cccc(F)c2)C3)cc1 (stereo not drawn) | 2.2* | i | -117 | 6.7* | i | 11* | -348 | hIAP act conf=-4
O=C/C=C/c1ccccc1 | 0.91 | 4 | 9 | . | . | 0.96 | .
CCN(CC)c1ccc(/C=C2\C(=O)NC(=O)N(CC3CCCO3)C2=O)cc1 (stereo not drawn) | 0.95 | 11 | 5 | 0.2 | . | 0.89 | .
NC(Cc1cc(O)c(O)cc1O)C(=O)O (stereo not drawn) | 1.2 | 84* | -17 | . | . | 0.17 | 88*
O=c1[nH]c(=O)n(-c2ccc(Br)cc2)c(O)c1C=NC(CO)(CO)CO | 0.5 | -6 | 50* | . | . | 1.1 | . | hIAP act conf=2
CCOC(=O)C1(c2ccccc2)CCN(CCC(=O)Nc2cccc(Br)c2)CC1 | 0.91 | -20 | 9 | . | . | 1.2 | .
N/C(=N\[N+](=O)[O-])N/N=C/c1ccc(O)cc1 | 0.83 | 2 | 17 | 1 | -2 | 0.98 | .
O=C1NC(=O)N(c2ccccc2)C(=O)/C1=C\c1ccc([N+](=O)[O-])o1 | 1.2 | 47* | -16 | . | . | 0.53 | 59*
O=C1NC(=O)N(Cc2ccc(F)cc2)C(=O)/C1=C\C=C\c1ccco1 | 0.99 | 59* | 1 | . | . | 0.41 | 61*
Nc1nonc1C(=O)N/N=C/c1ccc([N+](=O)[O-])o1 | 1 | 55* | -2 | 1 | 4 | 0.45 | 72*
Cc1ncc2n1-c1ccc(Cl)cc1C(c1ccccc1F)=NC2 | 1 | -9 | -2 | . | . | 1.1 | .
Cc1ccc(N2C(=O)/C(=C/c3ccc(CN(CCC#N)S(C)(=O)=O)o3)C(=O)NC2=S)cc1C | 0.91 | 43* | 9 | 1.1 | -7 | 0.57 | 46*
O=C1NC(=S)NC(=O)C1C/C=C/c1ccccc1 | 0.95 | 42* | 5 | 1 | -5 | 0.58 | .
SMILES | hIAP act | mIAP block | hIAP inh | bIAP activator | bIAP inh | mIAP act | mIAP inh confirm | others
CN(C)c1nc(-c2ccccc2)[n+](C)s1 | 0.58 | 6 | 42* | 1 | 1 | 0.94 | . | hIAP act conf=7
NS(=O)(=O)c1ccc(-c2ccc(C=C3C(=O)NC(=O)NC3=O)o2)cc1 | 0.93 | 64* | 7 | . | . | 0.35 | .
CCOc1ccc2nc(N=Nc3c(O)[nH]c(=S)[nH]c3=O)sc2c1 | 0.84 | 44* | 16 | 0.7 | 34 | 0.56 | .
CCN1C(=O)C(=Cc2ccc(C)s2)C(=O)N(CC)C1=S | 0.91 | 11 | 9 | 0.9 | 13 | 0.89 | .
CC(C)Cc1nnc(NC(=O)CCC(=O)N2CCC3(CC2)OCCO3)s1 | 2.3* | -7 | -133 | . | . | 1.1 | . | hIAP act conf=-77
COC(=O)C1=C(c2ccc(Cl)c(C(F)(F)F)c2)C[C@@H]2CC[C@H]1N2C(=O)NC1CCCCC1 | 1 | 1 | -4 | . | . | 0.99 | .
O=C1NC(=S)NC(=O)C1=Cc1ccc(Br)s1 | 1.1 | 60* | -6 | . | . | 0.4 | 76*
Cc1ccc(-c2nc(N3CCOCC3)s[n+]2-c2ccccc2)cc1 | . | . | . | 0.9 | 8 | . | .
O=C1NC(=S)NC(=O)C1=Cc1ccc2c(c1)CCN2CCCCl | 1 | 66* | -2 | . | . | 0.34 | 73*
O=c1[nH]c(=O)n(Cc2ccco2)c(O)c1C=NCc1cccs1 | 0.98 | 10 | 2 | 0.9 | 13 | 0.9 | .

Assay outcomes from PubChem.
